Source: ChEMBL document CHEMBL1157378, “Role for cell density in antifungal drug resistance in Candida albicans biofilms” (2007)
≈ marks a conversion by molar mass, not a printed value.

Assays:
Assay type in all cases: functional
Candida albicans [1] = experiment: Antimicrobial activity against Candida albicans GDH2346 dissociated biofilms at cell density of 10^3 cells/ml after 48 hrs by XTT assay; conditions: GDH2346, 48 h
Summary of the method: (§1)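 Polystyrene-well biofilms (48 h, 37°C) washed, then broken up in 100 µl RPMI by scraping and aspiration. Cells used undiluted (about 2 x 10^8 cells/ml equivalent) or adjusted by A600 against a hemacytometer-calibrated yeast standard curve. Drug exposure at 37°C for 48 h (caspofungin 24 h), then XTT/menadione read at 490 nm.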

Candida albicans [2] = experiment: Antimicrobial activity against Candida albicans SC5314 intact biofilms after 48 hrs by XTT assay; conditions: SC5314, 48 h
Summary of the method: (§2)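 Biofilm seeded at 1 x 10^6 cells/ml in RPMI in polystyrene microtiter wells and grown 48 h at 37°C in a moist chamber. Washed once and drug added to the same well (twofold dilutions, 1,024 to 0.0313 µg/ml) for 48 h at 37°C (caspofungin 24 h). Read-out: XTT/menadione reduction at 490 nm.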

Candida albicans [3] = experiment: Antimicrobial activity against Candida albicans GDH2346 at planktonic cell density of 10^3 cells/ml after 48 hrs by XTT assay; conditions: GDH2346, 48 h
Summary of the method: (§3)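 YNB-grown yeast (50 mM glucose, room temperature, shaken, to ~2 x 10^8 cells/ml) washed into MOPS-buffered RPMI 1640 with L-glutamine and set to the stated density. Exposed to twofold serial drug dilutions (1,024 to 0.0313 µg/ml) at 37°C, 48 h (caspofungin 24 h), with drug-free controls. Read-out: XTT (0.5 g/liter) plus 1 µM menadione, formazan at 490 nm.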

Candida albicans [4] = experiment: Antimicrobial activity against Candida albicans FH1 intact biofilms after 48 hrs by XTT assay; conditions: FH1, 48 h; summary of the method: as §2
Candida albicans [5] = experiment: Antimicrobial activity against fluconazole-resistant Candida albicans FH5 intact biofilms after 48 hrs by XTT assay; conditions: FH5, 48 h; summary of the method: as §2
Candida albicans [6] = experiment: Antimicrobial activity against Chk1 deficient Candida albicans CHK21 dissociated biofilms at cell density of 10^3 cells/ml after 48 hrs by XTT assay; conditions: CHK21, 48 h; summary of the method: as §1
Candida albicans [7] = experiment: Antimicrobial activity against Chk1 deficient Candida albicans CHK21 at planktonic cell density of 10^3 cells/ml after 48 hrs by XTT assay; conditions: CHK21, 48 h; summary of the method: as §3
Candida albicans [8] = experiment: Antimicrobial activity against fluconazole-resistant Candida albicans FH5 dissociated biofilms at cell density of 10^3 cells/ml after 48 hrs by XTT assay; conditions: FH5, 48 h; summary of the method: as §1
Candida albicans [9] = experiment: Antimicrobial activity against Chk1 deficient Candida albicans CHK21 at planktonic cell density of 10^8 cells/ml after 48 hrs by XTT assay; conditions: CHK21, 48 h; summary of the method: as §3
Candida albicans [10] = experiment: Antimicrobial activity against Candida albicans FH1 dissociated biofilms at cell density of 10^3 cells/ml after 48 hrs by XTT assay; conditions: FH1, 48 h; summary of the method: as §1
Candida albicans [11] = experiment: Antimicrobial activity against Candida albicans SC5314 biofilms upto 12 hrs by XTT assay; conditions: SC5314, 12 h
Summary of the method: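 SC5314 biofilm development followed over 72 h in polystyrene wells. At intervals the developing biofilm was exposed to fluconazole or amphotericin B, and metabolic activity was read by XTT/menadione reduction at 490 nm.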

Candida albicans [12] = experiment: Antimicrobial activity against Candida albicans SC5314 biofilms after 24 hrs by XTT assay; conditions: SC5314, 24 h
Summary of the method: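 Intact biofilms formed from 1 x 10^6 cells/ml in RPMI in polystyrene microtiter wells, 48 h at 37°C in a moist chamber, then washed once and covered with 100 µl RPMI. A twofold drug series was added in the same well for 24 h at 37°C. Metabolic activity was read by XTT (0.5 g/liter, 1 µM menadione, up to 2 h) at 490 nm.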

Candida albicans [13] = experiment: Antimicrobial activity against Cdr1, Cdr2 and Mdr1 deficient Candida albicans DSY1050 at planktonic cell density of 10^3 cells/ml after 48 hrs by XTT assay; conditions: DSY1050, 48 h; summary of the method: as §3
Candida albicans [14] = experiment: Antimicrobial activity against Candida albicans SC5314 at planktonic cell density of 10^8 cells/ml after 48 hrs by XTT assay; conditions: SC5314, 48 h; summary of the method: as §3
Candida albicans [15] = experiment: Antimicrobial activity against Candida albicans FH1 at planktonic cell density of 10^3 cells/ml after 48 hrs by XTT assay; conditions: FH1, 48 h; summary of the method: as §3
Candida albicans [16] = experiment: Antimicrobial activity against Chk1 deficient Candida albicans CHK21 intact biofilms after 48 hrs by XTT assay; conditions: CHK21, 48 h; summary of the method: as §2
Candida albicans [17] = experiment: Antimicrobial activity against fluconazole-resistant Candida albicans FH5 at planktonic cell density of 10^3 cells/ml after 48 hrs by XTT assay; conditions: FH5, 48 h; summary of the method: as §3
Candida albicans [18] = experiment: Antimicrobial activity against Cdr1, Cdr2 and Mdr1 deficient Candida albicans DSY1050 intact biofilms after 48 hrs by XTT assay; conditions: DSY1050, 48 h; summary of the method: as §2
Candida albicans [19] = experiment: Antimicrobial activity against Chk1 deficient Candida albicans CHK21 dissociated biofilms at cell density of 10^8 cells/ml after 48 hrs by XTT assay; conditions: CHK21, 48 h; summary of the method: as §1
Candida albicans [20] = experiment: Antimicrobial activity against Cdr1, Cdr2 and Mdr1 deficient Candida albicans DSY1050 at planktonic cell density of 10^8 cells/ml after 48 hrs by XTT assay; conditions: DSY1050, 48 h; summary of the method: as §3
Candida albicans [21] = experiment: Antimicrobial activity against Candida albicans SC5314 dissociated biofilms at cell density of 10^8 cells/ml after 48 hrs by XTT assay; conditions: SC5314, 48 h; summary of the method: as §1
Candida albicans [22] = experiment: Antimicrobial activity against Candida albicans FH1 dissociated biofilms at cell density of 10^8 cells/ml after 48 hrs by XTT assay; conditions: FH1, 48 h; summary of the method: as §1
Candida albicans [23] = experiment: Antimicrobial activity against Candida albicans GDH2346 dissociated biofilms at cell density of 10^8 cells/ml after 48 hrs by XTT assay; conditions: GDH2346, 48 h; summary of the method: as §1
Candida albicans [24] = experiment: Antimicrobial activity against Candida albicans GDH2346 intact biofilms after 48 hrs by XTT assay; conditions: GDH2346, 48 h; summary of the method: as §2
Candida albicans [25] = experiment: Antimicrobial activity against Candida albicans GDH2346 at planktonic cell density of 10^8 cells/ml after 48 hrs by XTT assay; conditions: GDH2346, 48 h; summary of the method: as §3
Candida albicans [26] = experiment: Antimicrobial activity against Cdr1, Cdr2 and Mdr1 deficient Candida albicans DSY1050 dissociated biofilms at cell density of 10^8 cells/ml after 48 hrs by XTT assay; conditions: DSY1050, 48 h; summary of the method: as §1
Candida albicans [27] = experiment: Antimicrobial activity against fluconazole-resistant Candida albicans FH5 at planktonic cell density of 10^8 cells/ml after 48 hrs by XTT assay; conditions: FH5, 48 h; summary of the method: as §3
Candida albicans [28] = experiment: Antimicrobial activity against Candida albicans FH1 at planktonic cell density of 10^8 cells/ml after 48 hrs by XTT assay; conditions: FH1, 48 h; summary of the method: as §3
Candida albicans [29] = experiment: Antimicrobial activity against Candida albicans SC5314 dissociated biofilms at cell density of 10^3 cells/ml after 48 hrs by XTT assay; conditions: SC5314, 48 h; summary of the method: as §1
Candida albicans [30] = experiment: Antimicrobial activity against Candida albicans SC5314 at planktonic cell density of 10^3 cells/ml after 48 hrs by XTT assay; conditions: SC5314, 48 h; summary of the method: as §3
Candida albicans [31] = experiment: Antimicrobial activity against Cdr1, Cdr2 and Mdr1 deficient Candida albicans DSY1050 dissociated biofilms at cell density of 10^3 cells/ml after 48 hrs by XTT assay; conditions: DSY1050, 48 h; summary of the method: as §1
Candida albicans [32] = experiment: Antimicrobial activity against fluconazole-resistant Candida albicans FH5 dissociated biofilms at cell density of 10^8 cells/ml after 48 hrs by XTT assay; conditions: FH5, 48 h; summary of the method: as §1
Candida albicans [33] = experiment: Antimicrobial activity against Candida albicans assessed as cell viability at cell density of 2 x 10^4 cells/ml preincubated for 1 hr

C[C@@H]1[C@H](O)[C@@H](C)/C=C/C=C/C=C/C=C/C=C/C=C/C=C/[C@H](O[C@@H]2O[C@H](C)[C@@H](O)[C@H](N)[C@@H]2O)C[C@@H]2O[C@](O)(C[C@@H](O)C[C@@H](O)[C@H](O)CC[C@@H](O)C[C@@H](O)CC(=O)O[C@H]1C)C[C@H](O)[C@H]2C(=O)O [AMPHOTERICIN B]
MIC80 (Candida albicans [1]): 0.5 µg/mL (≈ 0.541 µM)
MIC80 (Candida albicans [2]): > 32 µg/mL
MIC80 (Candida albicans [3]): 0.125 µg/mL (≈ 0.135 µM)
MIC80 (Candida albicans [4]): > 32 µg/mL
MIC80 (Candida albicans [5]): > 32 µg/mL
MIC80 (Candida albicans [6]): 0.25 µg/mL (≈ 0.271 µM)
MIC80 (Candida albicans [7]): 0.125 µg/mL (≈ 0.135 µM)
MIC80 (Candida albicans [8]): 0.25 µg/mL (≈ 0.271 µM)
MIC80 (Candida albicans [9]): > 32 µg/mL
MIC80 (Candida albicans [10]): 0.125 µg/mL (≈ 0.135 µM)
MIC80 (Candida albicans [11]): 0.125 µg/mL (≈ 0.135 µM)
MIC80 (Candida albicans [12]): > 8 µg/mL
MIC80 (Candida albicans [13]): 0.25 µg/mL (≈ 0.271 µM)
MIC80 (Candida albicans [14]): > 32 µg/mL
MIC80 (Candida albicans [15]): 0.125 µg/mL (≈ 0.135 µM)
MIC80 (Candida albicans [16]): > 32 µg/mL
MIC80 (Candida albicans [17]): 0.25 µg/mL (≈ 0.271 µM)
MIC80 (Candida albicans [18]): > 32 µg/mL
MIC80 (Candida albicans [19]): > 32 µg/mL
MIC80 (Candida albicans [20]): > 32 µg/mL
MIC80 (Candida albicans [21]): > 32 µg/mL
MIC80 (Candida albicans [22]): > 32 µg/mL
MIC80 (Candida albicans [23]): > 32 µg/mL
MIC80 (Candida albicans [24]): 32 µg/mL (≈ 34.6 µM)
MIC80 (Candida albicans [25]): > 32 µg/mL
MIC80 (Candida albicans [26]): > 32 µg/mL
MIC80 (Candida albicans [27]): > 32 µg/mL
MIC80 (Candida albicans [28]): > 32 µg/mL
MIC80 (Candida albicans [29]): 0.5 µg/mL (≈ 0.541 µM)
MIC80 (Candida albicans [30]): 0.125 µg/mL (≈ 0.135 µM)
MIC80 (Candida albicans [31]): 0.25 µg/mL (≈ 0.271 µM)
MIC80 (Candida albicans [32]): > 32 µg/mL
Activity (Candida albicans [33]): 80%
